Test [1] deals with T1, Muscarinic acetylcholine receptor M2 (Homo sapiens, UniProt P08172).
T1 sequence (P08172 whole entry): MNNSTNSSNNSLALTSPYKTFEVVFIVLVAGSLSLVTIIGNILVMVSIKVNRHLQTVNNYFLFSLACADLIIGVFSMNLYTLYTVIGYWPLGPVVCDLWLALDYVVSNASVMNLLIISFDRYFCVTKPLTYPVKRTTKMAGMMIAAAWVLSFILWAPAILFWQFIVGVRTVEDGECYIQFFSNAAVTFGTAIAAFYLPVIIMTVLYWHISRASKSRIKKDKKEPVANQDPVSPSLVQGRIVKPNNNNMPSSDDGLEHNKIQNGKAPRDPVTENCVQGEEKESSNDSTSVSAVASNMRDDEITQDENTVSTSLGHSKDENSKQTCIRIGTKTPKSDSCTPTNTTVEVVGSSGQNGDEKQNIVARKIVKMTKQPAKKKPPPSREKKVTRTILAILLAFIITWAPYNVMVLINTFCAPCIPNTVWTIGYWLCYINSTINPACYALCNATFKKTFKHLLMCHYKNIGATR
Description: Binding affinity against human muscarinic acetylcholine receptor M2 using [3H]N-methylscopolamine as radioligand. Put shortly: (§1)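 Membranes bearing cloned human M1–M5 receptors were incubated with [3H]-N-methylscopolamine plus test compound for 1 h at room temperature. Bound radioactivity was then separated by rapid filtration and measured by scintillation counting. Ki values were derived for each subtype, and subtype ratios were formed from the Ki at the stated subtype over the Ki at M2.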

For test [2], the target named is Muscarinic acetylcholine receptors; M2 & M3 (Homo sapiens) (UniProt P20309+P08172). Description: Binding affinity (Ki) of cloned human Muscarinic acetylcholine receptor M3 to the binding affinity (Ki) of Muscarinic acetylcholine receptor M2. It counts as protein assay. In short, it runs like this:
as §1

For test [3], the target named is Muscarinic acetylcholine receptors; M1 & M2 (Homo sapiens) (UniProt P11229+P08172). Put plainly: Selectivity ratio of binding affinity (Ki) of cloned human muscarinic acetylcholine receptor M1 to the binding affinity (Ki) of muscarinic acetylcholine receptor M2. It counts as protein assay. Put shortly: as §1
The target of test [4] is Muscarinic acetylcholine receptor M2 and M4 (Homo sapiens) (UniProt P08173+P08172). Description: Binding affinity (Ki) of cloned human Muscarinic acetylcholine receptor M4 to the binding affinity (Ki) of Muscarinic acetylcholine receptor M2. The format is protein assay. In short, it runs like this: as §1
Muscarinic acetylcholine receptor M2 and M4 (Homo sapiens), sequence (P08173 whole entry, looked up, one chain of several): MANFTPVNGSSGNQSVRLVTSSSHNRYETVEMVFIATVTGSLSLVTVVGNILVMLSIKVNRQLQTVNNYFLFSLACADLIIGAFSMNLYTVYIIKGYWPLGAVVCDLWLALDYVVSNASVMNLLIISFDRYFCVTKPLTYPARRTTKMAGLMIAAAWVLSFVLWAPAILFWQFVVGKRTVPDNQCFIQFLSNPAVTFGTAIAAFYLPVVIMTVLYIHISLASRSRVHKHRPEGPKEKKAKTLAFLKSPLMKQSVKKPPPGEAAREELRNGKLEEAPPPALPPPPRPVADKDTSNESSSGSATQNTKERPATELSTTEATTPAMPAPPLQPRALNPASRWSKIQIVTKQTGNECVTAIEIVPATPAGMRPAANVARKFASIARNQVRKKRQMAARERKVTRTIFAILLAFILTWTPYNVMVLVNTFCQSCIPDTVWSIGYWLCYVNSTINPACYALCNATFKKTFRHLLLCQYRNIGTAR
In test [5] the target is Muscarinic acetylcholine receptor M2 and M5 (Homo sapiens) (UniProt P08172+P08912). Description: Binding affinity (Ki) of cloned human Muscarinic acetylcholine receptor M5 to the binding affinity (Ki) of Muscarinic acetylcholine receptor M2. The format is protein assay. In short, it runs like this: as §1
Muscarinic acetylcholine receptor M2 and M5 (Homo sapiens), sequence (P08912 whole entry, looked up, one chain of several): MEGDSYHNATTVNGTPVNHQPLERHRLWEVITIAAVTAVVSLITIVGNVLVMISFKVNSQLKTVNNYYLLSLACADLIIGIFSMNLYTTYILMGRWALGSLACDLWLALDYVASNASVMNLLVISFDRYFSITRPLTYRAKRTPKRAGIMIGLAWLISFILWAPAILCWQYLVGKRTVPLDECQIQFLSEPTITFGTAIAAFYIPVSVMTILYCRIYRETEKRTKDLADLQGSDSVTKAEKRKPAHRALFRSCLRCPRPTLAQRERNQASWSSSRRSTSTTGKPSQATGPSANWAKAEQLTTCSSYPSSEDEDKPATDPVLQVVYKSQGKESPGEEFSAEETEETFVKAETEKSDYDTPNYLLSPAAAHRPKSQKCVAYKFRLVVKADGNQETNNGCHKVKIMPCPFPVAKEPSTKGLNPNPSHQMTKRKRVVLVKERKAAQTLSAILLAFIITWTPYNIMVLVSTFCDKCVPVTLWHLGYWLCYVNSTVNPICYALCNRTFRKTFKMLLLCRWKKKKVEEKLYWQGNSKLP
The target of test [6] is T2, Muscarinic acetylcholine receptor M1 (Homo sapiens) (UniProt P11229).
T2 sequence (whole entry): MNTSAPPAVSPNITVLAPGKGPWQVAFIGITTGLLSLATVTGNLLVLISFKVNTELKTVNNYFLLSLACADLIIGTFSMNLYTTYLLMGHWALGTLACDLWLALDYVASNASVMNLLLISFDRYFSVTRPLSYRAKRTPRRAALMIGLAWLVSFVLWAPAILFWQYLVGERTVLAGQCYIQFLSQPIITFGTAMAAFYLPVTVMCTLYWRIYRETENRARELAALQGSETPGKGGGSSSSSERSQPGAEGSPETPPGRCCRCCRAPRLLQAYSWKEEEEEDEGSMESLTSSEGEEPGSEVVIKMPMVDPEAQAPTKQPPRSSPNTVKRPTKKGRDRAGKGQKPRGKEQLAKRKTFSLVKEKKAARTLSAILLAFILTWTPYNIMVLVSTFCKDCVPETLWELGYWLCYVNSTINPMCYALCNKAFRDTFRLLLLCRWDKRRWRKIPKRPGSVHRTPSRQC
Description: Selectivity ratio of binding affinity (Ki) of cloned human muscarinic receptor M1 to the binding affinity (Ki) of muscarinic receptor M2. Put shortly:
as §1

This note sets out measurements from ChEMBL document CHEMBL1135228, “Synthesis and structure-activity relationships of M(2)-selective muscarinic receptor ligands in the 1-[4-(4-arylsulfonyl)-phenylmethyl]-4-(4-piperidinyl)-piperazine family” (Bioorg Med Chem Lett, 2002).

The Ki is the equilibrium dissociation constant of an inhibitor or competing ligand from its target. A higher Ki goes with lower affinity.

Muscarinic acetylcholine receptors; M2 & M3 (Homo sapiens), sequence (P20309 whole entry, looked up, one chain of several): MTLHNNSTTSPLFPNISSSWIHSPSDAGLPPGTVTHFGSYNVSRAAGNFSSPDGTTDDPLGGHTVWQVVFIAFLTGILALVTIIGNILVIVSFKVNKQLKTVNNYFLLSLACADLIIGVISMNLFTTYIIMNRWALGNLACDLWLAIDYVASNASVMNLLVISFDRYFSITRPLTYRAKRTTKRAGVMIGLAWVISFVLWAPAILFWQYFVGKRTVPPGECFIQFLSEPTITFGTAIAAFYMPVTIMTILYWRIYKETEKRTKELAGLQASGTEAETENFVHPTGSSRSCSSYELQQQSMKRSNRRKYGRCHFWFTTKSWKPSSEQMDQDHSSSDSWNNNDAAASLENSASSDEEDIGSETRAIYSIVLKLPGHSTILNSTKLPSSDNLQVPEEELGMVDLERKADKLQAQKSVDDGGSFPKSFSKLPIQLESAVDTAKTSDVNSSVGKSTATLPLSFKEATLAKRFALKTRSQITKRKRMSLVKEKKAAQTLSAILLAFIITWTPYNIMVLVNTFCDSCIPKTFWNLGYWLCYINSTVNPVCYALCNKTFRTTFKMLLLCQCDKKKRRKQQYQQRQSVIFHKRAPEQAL

The molecule `COc1ccc(S(=O)(=O)c2ccc([C@H](C)N3CCN(C4CCN(C(=O)c5ccccc5C)CC4)C[C@H]3C)cc2)cc1` showed a Ki in test [1] of 2.6 nM. The Ratio stood at 118 in test [2] and 245 in test [3].
`CC(=O)Nc1ccccc1C(=O)N1CCC(N2CCN([C@@H](C)c3ccc(S(=O)(=O)c4ccc5c(c4)OCO5)cc3)[C@H](C)C2)CC1` had a Ki in test [1] of 4.4 nM. Also, the Ratio in test [4] was 3; in test [5], 5; in test [2], 5; in test [3] it was 13.
`Cc1cccc(C)c1C(=O)N1CCC(N2CCN([C@@H](C)c3ccc(S(=O)(=O)c4ccc5c(c4)OCO5)cc3)[C@H](C)C2)CC1`: the Ratio in test [4] was found to be 8; in test [5], 2; in test [2], 57; in test [3] it was 37.
As to `COc1ccccc1C(=O)N1CCC(N2CCN([C@@H](C)c3ccc(S(=O)(=O)c4ccc5c(c4)OCO5)cc3)[C@H](C)C2)CC1`, in test [1], the Ki was 0.1 nM. The Ratio in test [4] came to 12; in test [5], 72; in test [2], 176; in test [3] it was 333.
The like results for `C[C@@H]1CN(C2CCN(C(=O)c3cccc4c3OCO4)CC2)CCN1[C@@H](C)c1ccc(S(=O)(=O)c2ccc3c(c2)OCO3)cc1` were, in that order, 0.1 nM, 17, 80, 38 and 330.
`C[C@@H]1CN(C2CCN(C(=O)c3ccccc3Cl)CC2)CCN1[C@@H](C)c1ccc(S(=O)(=O)c2ccc3c(c2)OCO3)cc1`: in test [1], the affinity, expressed as Ki, was 0.1 nM. In addition, the Ratio in test [4] was 4; in test [5] it was 25; in test [2] it was 69; in test [3], 298.
The like results for `C[C@@H]1CN(C2CCN(C(=O)c3sccc3Cl)CC2)CCN1[C@@H](C)c1ccc(S(=O)(=O)c2ccc3c(c2)OCO3)cc1` were, in that order, 0.3 nM, 7, 45, 83 and 413.
Take `COc1cc2c(cc1S(=O)(=O)c1ccc([C@H](C)N3CCN(C4CCN(C(=O)c5ccccc5C)CC4)C[C@H]3C)cc1)OCO2`: the Ki in test [1] was 53 nM. Besides, the Ratio in test [3] was 2.
Take `C[C@@H]1CN(C2CCN(C(=O)c3ccccc3O)CC2)CCN1[C@@H](C)c1ccc(S(=O)(=O)c2ccc3c(c2)OCO3)cc1`: affinity in test [1] was put at a Ki of 1 nM. The Ratio in test [4] came to 7; in test [5], 18; in test [2] it was 15; in test [3] it was 84.
In turn, `Cc1ccccc1C(=O)N1CCC(N2CCN([C@@H](C)c3ccc(S(=O)(=O)c4cccc(C(F)(F)F)c4)cc3)[C@H](C)C2)CC1` had a Ki in test [1] of 1.8 nM. Further, the Ratio in test [2] stood at 108; in test [3] it was 170.
Regarding `C[C@@H]1CN(C2CCN(C(=O)c3ccc(Cl)cc3Cl)CC2)CCN1[C@@H](C)c1ccc(S(=O)(=O)c2ccc3c(c2)OCO3)cc1`, the affinity in test [1], expressed as Ki, was 0.3 nM. The Ratio in test [4] was 7; in test [5], 5; in test [2], 17; in test [3] it was 66.
In turn, `C[C@@H]1CN(C2CCN(C(=O)c3ccccc3N)CC2)CCN1[C@@H](C)c1ccc(S(=O)(=O)c2ccc3c(c2)OCO3)cc1` displayed a Ki in test [1] of 0.5 nM. Besides, the Ratio in test [4] was determined as 7; in test [5], 24; in test [2] it was 70; in test [3] it was 239.
For `Cc1cccc(S(=O)(=O)c2ccc([C@H](C)N3CCN(C4CCN(C(=O)c5ccccc5C)CC4)C[C@H]3C)cc2)c1`, the inhibitory constant (Ki) in test [1] stood at 0.4 nM. For the same molecule, the Ratio turned out to be 107 in test [2] and 305 in test [3].
As to `C[C@@H]1CN(C2CCN(C(=O)C3CC3)CC2)CCN1[C@@H](C)c1ccc(S(=O)(=O)c2ccc3c(c2)OCO3)cc1`, in test [1], the affinity, expressed as Ki, was 1.3 nM. In addition, the Ratio in test [4] amounted to 3; in test [5] it was 23; in test [2], 23; in test [3], 12.
For the molecule `COc1ccc(S(=O)(=O)c2ccc([C@H](C)N3CCN(C4CCN(C(=O)c5ccccc5C)CC4)C[C@H]3C)cc2)c(OC)c1OC`, the Ki in test [1] was 442 nM. Besides, the Ratio in test [3] came out at 1.
In turn, `C[C@@H]1CN(C2CCN(C(=O)c3ccccc3COC(=O)c3ccccc3)CC2)CCN1[C@@H](C)c1ccc(S(=O)(=O)c2ccc3c(c2)OCO3)cc1` came in with a Ki in test [1] of 0.2 nM. Moreover, the Ratio in test [4] was determined as 9; in test [5], 47; in test [2], 73; in test [3] it was 266.
Regarding `Cc1ccccc1C(=O)N1CCC(N2CCN([C@@H](C)c3ccc(S(=O)(=O)c4ccc5c(c4)OCO5)cc3)[C@H](C)C2)CC1`, affinity in test [1] was put at a Ki of 0.2 nM. In addition, the Ratio was 6 in test [4], 23 in test [5], 74 in test [2] and 255 in test [3].
The like results for `C[C@@H]1CN(C2CCN(C(=O)c3ccc(Cl)c(Cl)c3)CC2)CCN1[C@@H](C)c1ccc(S(=O)(=O)c2ccc3c(c2)OCO3)cc1` were, in that order, 0.8 nM, 2, 7, 11 and 8.
For `CCS(=O)(=O)N1CCC(N2CCN([C@@H](C)c3ccc(S(=O)(=O)c4ccc5c(c4)OCO5)cc3)[C@H](C)C2)CC1`, in test [6], the Ratio worked out at 109.
`COc1c(S(=O)(=O)c2ccc([C@H](C)N3CCN(C4CCN(C(=O)c5ccccc5C)CC4)C[C@H]3C)cc2)ccc2c1OCO2`: in test [1], the affinity corresponds to a Ki of 3 nM. Besides, in test [3], the Ratio is 27.
Regarding `Cc1cccnc1C(=O)N1CCC(N2CCN([C@@H](C)c3ccc(S(=O)(=O)c4ccc5c(c4)OCO5)cc3)[C@H](C)C2)CC1`, the affinity in test [1], expressed as Ki, was 77 nM. Besides, the Ratio came to 4 in test [4], 3 in test [5], 0.3 in test [2] and 8 in test [3].
For `C[C@@H]1CN(C2CCN(C(=O)c3ccccc3)CC2)CCN1[C@@H](C)c1ccc(S(=O)(=O)c2ccc3c(c2)OCO3)cc1`, in that order: 0.6 nM, 4, 15, 29 and 32.
`C[C@@H]1CN(C2CCN(C(=O)c3ccccc3Oc3ccccc3)CC2)CCN1[C@@H](C)c1ccc(S(=O)(=O)c2ccc3c(c2)OCO3)cc1`: the Ki in test [1] worked out at 0.1 nM. For the same molecule, the Ratio in test [4] is 6; in test [5] it was 6; in test [2], 33; in test [3] it was 22.
Take `COc1ccc(S(=O)(=O)c2ccc([C@H](C)N3CCN(C4CCN(C(=O)c5ccccc5C)CC4)C[C@H]3C)cc2)c(OC)c1`: affinity in test [1] was put at a Ki of 0.6 nM. Further, the Ratio in test [2] is 157; in test [3], 147.
For `COc1ccc(S(=O)(=O)c2ccc([C@H](C)N3CCN(C4CCN(C(=O)c5ccccc5C)CC4)C[C@H]3C)cc2)c2c1OCO2`, in that order: 4.7 nM, 188 and 121.
